This is an account of results in ChEMBL document CHEMBL3407478, “Development of a series of aryl pyrimidine kynurenine monooxygenase inhibitors as potential therapeutic agents for the treatment of Huntington's disease” (J Med Chem, 2015).

In series [1] the test system is Liver microsome. The series is described as follows: Intrinsic clearance in rat liver microsomes assessed per mg of protein. The format is ADME. Also on record: unit not given here. The essentials:
(§1)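 Stability assessed in human, rat and mouse liver microsomes; intrinsic clearance expressed per mg microsomal protein.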
For orientation: Microsomes from liver hold many membrane-bound enzymes, among them those of drug oxidation.

Series [2] is described as follows: Aqueous solubility of the compound. Format: physicochemical.
The test system of series [3] is Liver microsome. The series is described as follows: Intrinsic clearance in human liver microsomes assessed per mg of protein. The format is ADME. Also on record: unit not given here. Put shortly:
as §1

In a further series the test system is Liver. The series is described as follows: Intrinsic clearance in mouse liver microsomes assessed per mg of protein. The format is ADME. Also on record: unit not given here. Put shortly:
as §1

A short description of series [4]: Lipophilicity, log P of the compound at pH 7. Format: physicochemical. The note with it: buffer.
For series [5], the target named is T1, Kynurenine 3-monooxygenase (Homo sapiens, UniProt O15229). Description: Inhibition of human KMO assessed as conversion of kynurenine to 3-hydroxykynurenine by LC-MS/MS analysis.
T1 sequence (O15229 whole entry): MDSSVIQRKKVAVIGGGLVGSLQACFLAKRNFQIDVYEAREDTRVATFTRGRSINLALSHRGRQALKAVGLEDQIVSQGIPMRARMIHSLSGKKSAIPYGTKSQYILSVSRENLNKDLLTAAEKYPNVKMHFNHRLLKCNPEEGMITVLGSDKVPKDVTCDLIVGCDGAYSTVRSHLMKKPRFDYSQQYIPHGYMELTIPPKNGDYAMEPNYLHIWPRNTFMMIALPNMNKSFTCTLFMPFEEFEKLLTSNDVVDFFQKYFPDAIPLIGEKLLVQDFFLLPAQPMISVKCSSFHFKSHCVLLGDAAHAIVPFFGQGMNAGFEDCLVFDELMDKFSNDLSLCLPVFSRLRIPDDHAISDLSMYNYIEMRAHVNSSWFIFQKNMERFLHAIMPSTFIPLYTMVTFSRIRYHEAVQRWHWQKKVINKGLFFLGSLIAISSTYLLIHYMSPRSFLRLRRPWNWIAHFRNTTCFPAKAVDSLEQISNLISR
In series [6] the target is T1, Kynurenine 3-monooxygenase. The series is described as follows: Inhibition of KMO (unknown origin).
Series [7] in a line: Permeability from basolateral to apical side in human Caco2 cells. Format: ADME, cell-based. The note with it: Caco-2, read-out: permeability. Background: Passage across Caco-2 layers is used to estimate intestinal permeability.
Series [8] in a line: Permeability from apical to basolateral side in human Caco2 cells. The format is ADME, cell-based. Particulars: Caco-2, read-out: permeability.
Series [9] deals with T2, Kynurenine 3-monooxygenase (Rattus norvegicus, UniProt O88867). Description: Inhibition of rat KMO assessed as conversion of kynurenine to 3-hydroxykynurenine by LC-MS/MS analysis. Put shortly:
(§2)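 Mitochondrial fractions from mouse or rat liver tissue used as KMO source. Conversion of kynurenine to 3-hydroxykynurenine quantified by LC-MS/MS; IC50 averaged from triplicate tests.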

The target in series [10] is T2, Kynurenine 3-monooxygenase. The series is described as follows: Inhibition of KMO in rat microglia cells. Format: cell-based. The essentials:
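Freshly isolated neonatal rat microglial cultures, induced to express KMO by a pro-inflammatory protocol. Exogenous KYN added; conversion to 3-HK monitored by mass spectrometry.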

The target in series [11] is Kynurenine 3-monooxygenase (Mus musculus, UniProt Q91WN4). The series is described as follows: Inhibition of mouse KMO assessed as conversion of kynurenine to 3-hydroxykynurenine by LC-MS/MS analysis. Put shortly:
as §2

Series [12] deals with T1, Kynurenine 3-monooxygenase. Description: Inhibition of KMO in human PBMC.
Series [13] has as its target T1, Kynurenine 3-monooxygenase. Description: Inhibition of human KMO transfected in CHO cells assessed as conversion of kynurenine to 3-hydroxykynurenine by LC-MS/MS analysis. The format is cell-based.

Each structure is given as a SMILES string. Converted amounts (≈) assume the structure as drawn.

Chain of Kynurenine 3-monooxygenase (Mus musculus, UniProt Q91WN4) (Q91WN4 whole entry): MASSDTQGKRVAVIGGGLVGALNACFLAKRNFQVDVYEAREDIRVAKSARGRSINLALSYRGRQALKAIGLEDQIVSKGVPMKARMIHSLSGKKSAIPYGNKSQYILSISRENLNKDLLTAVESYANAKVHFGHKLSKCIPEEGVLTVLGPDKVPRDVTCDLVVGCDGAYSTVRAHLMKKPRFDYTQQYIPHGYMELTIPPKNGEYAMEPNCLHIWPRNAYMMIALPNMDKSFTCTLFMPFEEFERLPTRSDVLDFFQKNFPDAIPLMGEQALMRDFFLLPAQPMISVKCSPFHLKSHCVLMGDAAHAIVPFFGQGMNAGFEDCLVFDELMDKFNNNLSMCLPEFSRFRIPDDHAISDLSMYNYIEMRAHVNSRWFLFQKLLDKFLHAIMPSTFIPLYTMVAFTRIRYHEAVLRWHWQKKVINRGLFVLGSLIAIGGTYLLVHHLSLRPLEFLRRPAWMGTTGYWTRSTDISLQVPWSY
T2 sequence (O88867 whole entry): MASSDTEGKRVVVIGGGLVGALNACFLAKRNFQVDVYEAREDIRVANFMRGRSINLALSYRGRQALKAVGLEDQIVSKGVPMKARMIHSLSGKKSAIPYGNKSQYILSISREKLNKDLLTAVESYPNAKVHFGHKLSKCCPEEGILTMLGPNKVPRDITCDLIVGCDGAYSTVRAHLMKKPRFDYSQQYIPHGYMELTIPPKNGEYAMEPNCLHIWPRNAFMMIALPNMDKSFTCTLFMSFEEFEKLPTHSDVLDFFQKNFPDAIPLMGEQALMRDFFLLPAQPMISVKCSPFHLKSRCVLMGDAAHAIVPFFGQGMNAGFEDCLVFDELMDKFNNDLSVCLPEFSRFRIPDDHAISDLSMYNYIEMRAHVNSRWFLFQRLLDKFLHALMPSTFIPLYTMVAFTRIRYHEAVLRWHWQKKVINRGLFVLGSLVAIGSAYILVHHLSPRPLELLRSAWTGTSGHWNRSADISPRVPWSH

A word on the solubility: it is the concentration that dissolves in the medium under given conditions. For orientation: logD means the decadic logarithm of the distribution of all forms, ionised or not, between an organic phase and buffer at a given pH. Turning to `O=C(O)c1cc(-c2ccc(OC3CCC3)c(Cl)c2)ncn1`, the CLH in the series with Liver microsome [1], in the series with Liver microsome [3] and in the series on Liver was < 0.02 each time. Further, in series [2], the solubility was > 1000 µg/mL. Further, in series [4], the logD was found to be 1.19.

As for `O=C(O)c1cc(-c2cccc(C(F)(F)F)c2)ncn1`, the logD in [4] is 0.36.

Regarding `O=C(O)c1cc(-c2cccc(Cl)c2F)ncn1`, the logD in [4] was -0.34.

In the case of `O=C(O)c1cc(-c2ccc(F)cc2F)ncn1`, the logD in [4] is -0.88.

The IC50 is the concentration that inhibits the measured activity by half. Consider `Cn1nnc(-c2cc(-c3ccc(Cl)c(Cl)c3)ncn2)n1`, for which the IC50 in [5] was > 10000 nM.

As for `O=C(O)c1cc(-c2ccc(F)c(Cl)c2)ncn1`, in series [4], the pH-dependent lipophilicity (logD) came out at 0.41.

`O=C(O)[C@H]1C[C@@H]1C(=O)c1ccc(Cl)c(Cl)c1` came in with an IC50 in series [6] of 20 nM.

`O=C(O)c1cc(-c2ccc(Cl)c(F)c2)ncn1`: the logD in series [4] came to 0.4.

For `CC(=O)Nc1cc(-c2ccc(Cl)c(Cl)c2)ncn1`, the IC50 in [5] was > 10000 nM.

Take `Cc1ccc(-c2cc(C(=O)O)ncn2)cc1Cl`: the Papp B→A in series [7] was 35.3 ×10⁻⁶ cm/s. In addition, in [2], the solubility was > 1000 µg/mL. In addition, in series [8], the Papp A→B is 24 ×10⁻⁶ cm/s. Also, the IC50 in series [9] turned out to be 4.1 nM; in [10], 100 nM; in [11], 6.2 nM. The same molecule came in with a logD in series [4] of 0.8.

`COc1cc(-c2cc(C(=O)O)ncn2)ccc1Cl`: the pH-dependent lipophilicity (logD) in series [4] turned out to be 0.59.

As to `O=C(O)c1cc(-c2ccc(OC3COC3)c(Cl)c2)ncn1`, the CLH in the series on Liver microsome [1], in the series on Liver microsome [3] and with Liver was < 0.02 each time. Further, the solubility in series [2] is > 1000 µg/mL.

Consider `O=C(O)c1cc(-c2ccc(OC3CCCCC3)c(Cl)c2)ncn1`, for which the CLH in the series with Liver microsome [1], in the series on Liver microsome [3] and with Liver was < 0.02 throughout. Also, the concentration in solution in [2] (solubility) came to 500 µg/mL (≈ 1.5 mM).

As to `O=C(O)c1cc(-c2ccc(C(F)(F)F)c(Cl)c2)ncn1`, the logD in series [4] was 1.35.

Regarding `O=C(O)c1cc(-c2cc(Cl)c3occc3c2)ncn1`, in series [7], the Papp B→A stood at 41 ×10⁻⁶ cm/s. Further, the CLH with Liver microsome [1], in the series on Liver microsome [3] and in the series with Liver was < 0.02 throughout. Moreover, in series [2], the concentration in solution (solubility) was 820 µg/mL (≈ 2.99 mM). Besides, the Papp A→B in series [8] is 21.9 ×10⁻⁶ cm/s. In series [4], this molecule came in with a logD of 0.85.

`O=C(O)c1cc(-c2ccccc2)ncn1`: the logD in series [4] was -0.98.

As to `CC(C)Oc1ccc(-c2cc(C(=O)O)ncn2)cc1Cl`, the Papp B→A in series [7] stood at 21.2 ×10⁻⁶ cm/s. Besides, the CLH in the series with Liver microsome [1], with Liver microsome [3] and in the series with Liver was < 0.02 each time. Further, in series [2], the solubility is > 1000 µg/mL. Further, in series [8], the Papp A→B is 16.5 ×10⁻⁶ cm/s. The same molecule gave a logD in series [4] of 1.28.

As for `CS(=O)(=O)Nc1cc(-c2ccc(Cl)c(Cl)c2)ncn1`, the IC50 in series [5] was > 10000 nM.

As to `Clc1ccc(-c2cc(-n3cccn3)ncn2)cc1Cl`, the IC50 in series [5] is > 10000 nM.

As to `O=C(O)c1cc(-c2ccc(F)c(F)c2)ncn1`, in series [7], the Papp B→A was 26 ×10⁻⁶ cm/s. In addition, the solubility in series [2] was > 1000 µg/mL. In addition, in series [8], the Papp A→B amounted to 13.6 ×10⁻⁶ cm/s. The results for the IC50 in series [9], in series [10] and in series [11] were 2 nM, 86 nM and 1.5 nM, respectively. Moreover, the logD in series [4] was -0.45.

Turning to `O=C(O)c1cc(-c2ccc(Cl)c(Cl)c2)ncn1`, the Papp B→A in series [7] was determined as 32.4 ×10⁻⁶ cm/s. Besides, the IC50 in series [12] came out at 72 nM; in series [13] it was 33 nM; in series [9], 3.2 nM; in [10], 105 nM; in series [5] it was 0.6 nM; in series [11], 6 nM. Besides, the solubility in series [2] came to 740 µg/mL (≈ 2.75 mM). Also, the Papp A→B in [8] was determined as 41.4 ×10⁻⁶ cm/s. In addition, in series [4], the logD turned out to be 1.12.

In series [4], `O=C(O)c1cc(-c2cc(Cl)cc(Cl)c2)ncn1` displayed a logD of 1.15.

Regarding `Clc1ccc(-c2cc(-n3ccnc3)ncn2)cc1Cl`, in [5], the IC50 was > 10000 nM.

With `Cc1cccc(-c2cc(C(=O)O)ncn2)c1`, the logD in series [4] is -0.19.

As to `O=C(O)c1cc(-c2ccc(OCC3CC3)c(Cl)c2)ncn1`, the CLH with Liver microsome [1], in the series on Liver microsome [3] and with Liver was < 0.02 each time. In addition, the solubility in [2] was > 1000 µg/mL.

For the molecule `O=C(O)c1cc(-c2cccc(F)c2)ncn1`, the logD in [4] was -0.8.

On to `COc1ccc(-c2cc(C(=O)O)ncn2)cc1Cl`, for which the Papp B→A in series [7] was found to be 31.3 ×10⁻⁶ cm/s. Also, the solubility in series [2] is > 1000 µg/mL. In addition, the Papp A→B in series [8] amounted to 15.8 ×10⁻⁶ cm/s. The molecule further came in with a logD in series [4] of 0.28.

`O=C(O)c1cc(-c2ccc(Cl)cc2F)ncn1`: the logD in series [4] stood at 0.44.

For the molecule `O=C(O)c1cc(-c2ccc(OC3CCCC3)c(Cl)c2)ncn1`, in series [7], the Papp B→A worked out at 16.7 ×10⁻⁶ cm/s. Moreover, the CLH with Liver microsome [1], in the series on Liver microsome [3] and in the series on Liver was < 0.02 in each case. Also, the solubility in [2] is > 1000 µg/mL. In addition, the Papp A→B in [8] was found to be 20.5 ×10⁻⁶ cm/s. Also, the log distribution coefficient (logD) in [4] is 2.18.

As for `O=C(O)c1cc(-c2ccc(OC(F)(F)F)c(Cl)c2)ncn1`, the Papp B→A in series [7] worked out at 17.1 ×10⁻⁶ cm/s. The CLH in the series with Liver microsome [1], in the series on Liver microsome [3] and in the series with Liver was < 0.02 in each case. For the same molecule, the solubility in [2] is > 1000 µg/mL. In [8], the Papp A→B came out at 10.5 ×10⁻⁶ cm/s. Further, the IC50 is 17 nM in series [9] and > 1000 nM in [10]. The molecule further displayed a logD in [4] of 1.77.

In the case of `O=C(O)c1cc(-c2ccc(F)c(C(F)(F)F)c2)ncn1`, the logD in series [4] came to 0.45.

As to `O=c1[nH]ccn1-c1cc(-c2ccc(Cl)c(Cl)c2)ncn1`, the IC50 in series [5] is > 10000 nM.

Turning to `Cc1ccc(-c2cc(C(=O)O)ncn2)cc1F`, the logD in series [4] is -0.33.

`Cn1ccn(-c2cc(-c3ccc(Cl)c(Cl)c3)ncn2)c1=O`: the IC50 in series [5] is > 10000 nM.

`O=C(Nc1cc(-c2ccc(Cl)c(Cl)c2)ncn1)c1ccccc1`: the IC50 in [5] is > 10000 nM.

In the case of `O=C(O)c1cc(-c2ccc(Cl)cc2)ncn1`, the logD in [4] was -0.11.

In the case of `O=C(O)c1cc(-c2cccc(Cl)c2)ncn1`, in series [4], the logD stood at 0.12.
